Values joined by “and” are separate entries in the source; they are usually repeats but may differ in a detail not shown here. Identical values can stand only once. Like-named read-outs stand apart in the source and are kept apart here.
Key:
[1] = multiple daily doses of vortioxetine 10 mg; CYP2D6 probe; cited from earlier work
[2] = Adverse events in the bupropion study; format: in vivo, human; conditions: monotherapy period, days 1–14, n = 30
[3] = format: in vivo, human
[4] = cited from earlier work
[5] = tested on: CYP2E1; test: In vitro CYP inhibition; format: in vitro ADME
[6] = cited from earlier work; remark: listed apart in the source
[7] = format: in vivo, human; remark: listed apart in the source
Outline: (§1)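 Open-label, randomized, 1-sequence design in healthy adults aged 18–55 y with BMI 19–30 kg/m2 (N = 36 across two arms). Test compound given as a single 10 mg dose on day 1, then a 14-day washout. The azole antifungal (CYP3A/P-gp inhibitor) was given at 400 mg once daily on days 15–21, with test compound 10 mg on day 21. EDTA plasma was sampled predose and 1–120 h postdose on days 1 and 21. Analysis used SPE and HPLC. Noncompartmental AUClast, AUC∞ and Cmax were derived. A mixed-effects model (treatment fixed, subject random) gave back-transformed LS-mean ratios with 90% CI.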

[8] = tested on: CYP2C9; test: In vitro CYP inhibition; format: in vitro ADME
[9] = format: in vivo, human; remark: listed apart in the source
[10] = tested on: CYP2B6; test: In vitro CYP inhibition; format: in vitro ADME
[11] = tested on: CYP2C8; test: In vitro CYP inhibition; format: in vitro ADME
[12] = tested on: CYP2D6; test: In vitro CYP inhibition; format: in vitro ADME
[13] = tested on: CYP1A2; test: In vitro CYP inhibition; format: in vitro ADME
[14] = target: P-glycoprotein (P-gp) (Homo sapiens, UniProt P08183); test: In vitro P-gp net efflux ratio; format: in vitro ADME; conditions: compared with digoxin; unpublished results
[15] = format: in vivo, human; remark: listed apart in the source
[16] = tested on: CYP3A4/5; test: In vitro CYP inhibition; format: in vitro ADME
[17] = tested on: CYP2C19; test: In vitro CYP inhibition; format: in vitro ADME
[18] = tested on: CYP2A6; test: In vitro CYP inhibition; format: in vitro ADME
[19] = format: in vivo, human; remark: listed apart in the source
Outline: as §1, with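 “antifungal” for “antifungal (CYP3A/P-gp inhibitor)”, “200” for “400”, “was applied, and” for “gave”, “CI are reported.” for “CI.”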

[20] = format: in vivo, human; conditions: for AUC / Cmax: female, human, plasma, oral; for AUC: AUC24, least-squares mean, day 21; for Cmax: least-squares mean; for AUC24 ratio (test/reference) / Cmax ratio (test/reference): with vortioxetine vs alone
[21] = Nonclinical pharmacology study: blood–brain barrier penetration; conditions: based on a nonclinical pharmacology study, unpublished results
[22] = Plasma metabolic ratio of metabolite; format: in vivo; conditions: minor hydroxyl metabolite of vortioxetine
[23] = format: in vivo, human; remark: listed apart in the source
[24] = format: in vivo, human; remark: listed apart in the source
[25] = Pharmacological activity of the major metabolite; conditions: major carboxylic acid metabolite
[26] = co-administered with ketoconazole vs vortioxetine alone
[27] = co-administered with rifampicin vs vortioxetine alone
[28] = co-administered with bupropion vs vortioxetine alone
[29] = co-administered with fluconazole vs vortioxetine alone
[30] = concomitant agent alone (reference): placebo + EE/L 30/150 μg for 21 days
[31] = vortioxetine 10 mg + EE/L 30/150 μg for 21 days (test)
[32] = omeprazole 40 mg single dose + vortioxetine 10 mg at steady state (test), day 16
[33] = omeprazole 40 mg single dose alone (reference), day 1

P-glycoprotein (P-gp), sequence (P08183 whole entry): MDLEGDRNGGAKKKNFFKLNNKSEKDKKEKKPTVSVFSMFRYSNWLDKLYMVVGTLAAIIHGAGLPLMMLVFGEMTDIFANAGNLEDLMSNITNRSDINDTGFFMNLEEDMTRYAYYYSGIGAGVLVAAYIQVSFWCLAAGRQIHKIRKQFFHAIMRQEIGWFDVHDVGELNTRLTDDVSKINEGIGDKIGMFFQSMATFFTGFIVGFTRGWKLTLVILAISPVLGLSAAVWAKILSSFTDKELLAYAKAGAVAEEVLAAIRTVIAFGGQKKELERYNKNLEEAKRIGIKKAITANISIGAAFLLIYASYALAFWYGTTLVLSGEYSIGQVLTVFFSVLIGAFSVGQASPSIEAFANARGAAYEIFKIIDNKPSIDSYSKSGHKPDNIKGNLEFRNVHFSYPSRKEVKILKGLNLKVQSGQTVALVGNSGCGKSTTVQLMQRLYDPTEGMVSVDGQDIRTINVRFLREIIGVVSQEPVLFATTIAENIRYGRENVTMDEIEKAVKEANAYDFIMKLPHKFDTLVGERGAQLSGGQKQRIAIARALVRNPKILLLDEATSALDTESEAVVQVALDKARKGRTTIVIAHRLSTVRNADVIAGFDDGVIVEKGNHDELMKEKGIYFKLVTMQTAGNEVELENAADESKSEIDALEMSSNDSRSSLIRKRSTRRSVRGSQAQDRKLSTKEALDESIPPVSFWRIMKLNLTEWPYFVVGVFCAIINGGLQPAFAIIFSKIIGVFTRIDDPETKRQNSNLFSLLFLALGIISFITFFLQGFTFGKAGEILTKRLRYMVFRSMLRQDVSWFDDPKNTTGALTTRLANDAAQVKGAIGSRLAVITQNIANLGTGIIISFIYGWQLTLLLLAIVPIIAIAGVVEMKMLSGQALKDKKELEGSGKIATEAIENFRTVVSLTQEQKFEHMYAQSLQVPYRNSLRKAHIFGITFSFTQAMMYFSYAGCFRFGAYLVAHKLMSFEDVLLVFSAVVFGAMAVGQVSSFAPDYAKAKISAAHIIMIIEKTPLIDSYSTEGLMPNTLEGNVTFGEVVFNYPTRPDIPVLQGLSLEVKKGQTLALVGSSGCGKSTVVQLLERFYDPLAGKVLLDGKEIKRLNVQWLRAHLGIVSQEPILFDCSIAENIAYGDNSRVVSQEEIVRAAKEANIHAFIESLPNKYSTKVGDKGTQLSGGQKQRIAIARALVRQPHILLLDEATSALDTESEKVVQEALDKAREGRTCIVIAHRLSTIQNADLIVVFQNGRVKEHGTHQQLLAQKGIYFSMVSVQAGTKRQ

COc1ccc2c(c1)[C@]13CCCC[C@@H]1[C@H](C2)N(C)CC3 [dextromethorphan]
decrease in plasma exposure of probe substrate by vortioxetine [1]: up to 24%

Br.Cc1ccc(Sc2ccccc2N2CCNCC2)c(C)c1 [Vortioxetine, 1-[2-(2,4-dimethylphenylsulfanyl)-phenyl]-piperazine-hydrobromide]
Abnormal dreams [2]: 2 (6.7) number of subjects (%) | Agitation [2]: 0 number of subjects (%) | Anxiety [2]: 0 number of subjects (%) | Constipation [2]: 3 (10.0) number of subjects (%) | Dizziness [2]: 1 (3.3) number of subjects (%) | Dyspepsia [2]: 1 (3.3) number of subjects (%) | Fatigue [2]: 1 (3.3) number of subjects (%) | Headache [2]: 4 (13.3) number of subjects (%) | Hyperhidrosis [2]: 0 number of subjects (%) | Insomnia [2]: 1 (3.3) number of subjects (%) | Nausea [2]: 9 (30.0) number of subjects (%) | Oropharyngeal pain [2]: 0 number of subjects (%) | Palpitations [2]: 2 (6.7) number of subjects (%) | Somnolence [2]: 0 number of subjects (%) | Tremor [2]: 0 number of subjects (%) | URTI (upper respiratory tract infection) [2]: 0 number of subjects (%) | Vertigo [2]: 0 number of subjects (%) | Vomiting [2]: 3 (10.0) number of subjects (%) | AUC ([3]; human, plasma, 10 mg): 243 ng·h/mL | Cmax ([3]; human, plasma, 10 mg): 13.8 ng/mL | AUC24 ratio (test/reference) ([3]; with omeprazole vs alone): 105.5% | Cmax ratio (test/reference) ([3]; with omeprazole vs alone): 100.5% | elimination half-life [4]: 57 h | steady-state volume of distribution [4]: approximately 2600 L | oral bioavailability ([4]; independent of food): 75% | inhibitory concentration/inhibition constant ratio ([I]/Ki) [5]: ≤ 0.024 | drug-related material excreted in the feces [6]: one-third | drug-related material excreted in the urine ([6]; primarily as Lu AA34443 and its glucuronide): two-thirds | increase in vortioxetine AUC [7, 26]: 30% | increase in vortioxetine Cmax [7, 26]: 26% | AUC(0-t) ([7]; human, plasma, 10 mg): 262 ng·h/mL | Cmax ([7]; human, plasma, 10 mg): 4.92 ng/mL | AUClast ratio (test/reference) ([7]; with ketoconazole vs alone): 130.48% | Cmax ratio (test/reference) ([7]; with ketoconazole vs alone): 125.73% | inhibitory concentration/inhibition constant ratio ([I]/Ki) [8]: ≤ 0.024 | decrease in vortioxetine AUC (exposure) [9, 27]: 72% and 72 to 77% | decrease in vortioxetine Cmax [9, 27]: 51% | AUC(0-t) ([9]; human, plasma, 20 mg): 438 ng·h/mL | Cmax ([9]; human, plasma, 20 mg): 8.92 ng/mL | AUClast ratio (test/reference) ([9]; with rifampicin vs alone): 27.74% | Cmax ratio (test/reference) ([9]; with rifampicin vs alone): 49.11% | inhibitory concentration/inhibition constant ratio ([I]/Ki) [10]: ≤ 0.024 | inhibitory concentration/inhibition constant ratio ([I]/Ki) [11]: ≤ 0.024 | inhibitory concentration/inhibition constant ratio ([I]/Ki) [12]: ≤ 0.024 | inhibitory concentration/inhibition constant ratio ([I]/Ki) [13]: ≤ 0.024 | in vitro net efflux ratio (P-gp substrate) [14]: much lower than that of the P-gp substrate digoxin | increase in exposure of vortioxetine ([15]; bupropion added to vortioxetine): approximately 100% | increase in vortioxetine AUC [15, 28]: 128% | increase in vortioxetine Cmax [15, 28]: 114% | AUC ([15]; human, plasma, 10 mg): 308 ng·h/mL | Cmax ([15]; human, plasma, 10 mg): 15.9 ng/mL | AUC24 ratio (test/reference) ([15]; with bupropion vs alone): 228.30% | Cmax ratio (test/reference) ([15]; with bupropion vs alone): 213.57% | inhibitory concentration/inhibition constant ratio ([I]/Ki) [16]: ≤ 0.024 | inhibitory concentration/inhibition constant ratio ([I]/Ki) [17]: ≤ 0.024 | inhibitory concentration/inhibition constant ratio ([I]/Ki) [18]: ≤ 0.024 | increase in vortioxetine AUC [19, 29]: 46% | increase in vortioxetine Cmax [19, 29]: 15% | AUC(0-t) ([19]; human, plasma, 10 mg): 222 ng·h/mL | Cmax ([19]; human, plasma, 10 mg): 4.52 ng/mL | AUClast ratio (test/reference) ([19]; with fluconazole vs alone): 146.17% | Cmax ratio (test/reference) ([19]; with fluconazole vs alone): 114.64%

C#C[C@]1(O)CC[C@H]2[C@@H]3CCc4cc(O)ccc4[C@H]3CC[C@@]21C [Ethinyl estradiol, ethinyl estradiol]
AUC [20, 30]: 0.857 ng·h/mL | AUC [20, 31]: 0.85 ng·h/mL | Cmax [20, 31]: 0.0816 ng/mL | AUC24 ratio (test/reference) [20]: 99.19% | Cmax ratio (test/reference) [20]: 93.87%

Cc1ccc(Sc2cc(O)ccc2N2CCNCC2)c(C)c1 [Lu AA39835]
penetration of the blood–brain barrier [21]: not expected to penetrate the blood–brain barrier | plasma metabolic ratio [22]: ≤ 4%

CC(NC(C)(C)C)C(=O)c1cccc(Cl)c1 (centres unmarked) [Bupropion, bupropion]
Abnormal dreams [2]: 0 number of subjects (%) | Agitation [2]: 0 number of subjects (%) | Anxiety [2]: 0 number of subjects (%) | Any adverse event [2]: 19 (63.3) number of subjects (%) | Constipation [2]: 0 number of subjects (%) | Dizziness [2]: 3 (10.0) number of subjects (%) | Dyspepsia [2]: 2 (6.7) number of subjects (%) | Fatigue [2]: 0 number of subjects (%) | Headache [2]: 10 (33.3) number of subjects (%) | Hyperhidrosis [2]: 1 (3.3) number of subjects (%) | Insomnia [2]: 1 (3.3) number of subjects (%) | Nausea [2]: 5 (16.7) number of subjects (%) | Oropharyngeal pain [2]: 0 number of subjects (%) | Palpitations [2]: 2 (6.7) number of subjects (%) | Somnolence [2]: 3 (10.0) number of subjects (%) | Tremor [2]: 1 (3.3) number of subjects (%) | URTI (upper respiratory tract infection) [2]: 3 (10.0) number of subjects (%) | Vertigo [2]: 1 (3.3) number of subjects (%) | Vomiting [2]: 2 (6.7) number of subjects (%) | Cmax greater when given with vortioxetine than without ([23]; bupropion with vs without vortioxetine): 18% | AUC ([23]; human, plasma, 150 mg): 791 ng·h/mL | Cmax, least-squares mean ([23]; vortioxetine 10 mg once daily + bupropion 150 mg twice daily (test), day 28): 177 ng/mL | AUC24 ratio (test/reference) ([23]; with vortioxetine vs alone): 99.22% | Cmax ratio (test/reference) ([23]; with vortioxetine vs alone): 117.98%

COc1ccc2nc([S+]([O-])Cc3ncc(CO)c(OC)c3C)[nH]c2c1 (centres unmarked) [5′-Hydroxyomeprazole, 5′-hydroxyomeprazole]
AUC∞, least-squares mean [24, 32]: 976 ng·h/mL | Cmax, least-squares mean [24, 32]: 411 ng/mL | AUC∞, least-squares mean [24, 33]: 997 ng·h/mL | Cmax, least-squares mean [24, 33]: 392 ng/mL | AUC∞ ratio (test/reference) ([24]; with vortioxetine vs alone): 97.9% | Cmax ratio (test/reference) ([24]; with vortioxetine vs alone): 104%

Cc1cc(C(=O)O)ccc1Sc1ccccc1N1CCNCC1 [Lu AA34443]
pharmacological activity [25]: pharmacologically inactive

C#C[C@]1(O)CC[C@H]2[C@@H]3CCC4=CC(=O)CC[C@@H]4[C@H]3CC[C@@]21CC [Levonorgestrel, levonorgestrel]
AUC [20, 30]: 86.8 ng·h/mL | Cmax [20, 30]: 6.76 ng/mL | Cmax [20, 31]: 7.23 ng/mL | AUC24 ratio (test/reference) [20]: 102.07% | Cmax ratio (test/reference) [20]: 107.06%

COc1ccc2[nH]c([S+]([O-])Cc3ncc(C)c(OC)c3C)nc2c1 (centres unmarked) [Omeprazole, omeprazole]
AUC(0-inf) ([24]; human, plasma, 40 mg): 1110 ng·h/mL | Cmax ([24]; human, plasma, 40 mg): 550 ng/mL | Cmax greater when given with vortioxetine than without ([24]; omeprazole with vs without vortioxetine): 11% | Cmax ratio (test/reference) ([24]; with vortioxetine vs alone): 111%

From publication PMC3775155 (Clinical Drug Investigation, 2013)
